According to PubChem BioAssay AID504768 (Southern Research Specialized Biocontainment Screening …, 2011):
Activity calls are given as the source filed them.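 The calls were made as follows: active = phage lysis blocked by at least 50% at any tested concentration; inactive = the rest.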

assay: K1F phage lysis inhibition in UTI89, confirmation, capsule biogenesis inhibitor project, UTI89 strain, C7 control, set 4 (AID 504768); conditions: E. coli UTI89 K1F phage lysis inhibition, OD600; series mostly up to 300 µM
Method in brief: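 Test system: E. coli UTI89 K1 and kpsM mutant | Medium: LB broth, overnight cultures diluted 1:100 | Probe or stimulus: K1F phage infection | Compound dosing: DMSO at 1% final | Times: 1.25 h compound pre-incubation at 37 °C shaking, lysis read 3 h post-phage | Technique: OD600 absorbance | Benchmarks: Phage-resistant kpsM mutant culture as control | Replication: Quadruplicate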

outcome, inactive:
O=C(Nc1nc2c(F)cccc2s1)c1ccccn1
O=C(Nc1nc2c(Cl)cc(Cl)cc2s1)c1ccccn1
O=C(Nc1nc2c(F)cc(F)cc2s1)c1ccccc1
O=C(Nc1nc2ccccc2s1)c1cccnc1
O=C(Nc1nc2c(F)cc(F)cc2s1)c1ccncc1
O=C(Nc1nc2ccc(F)cc2s1)c1ccccn1
O=C(Nc1nc2c(F)cc(F)cc2s1)c1cccnc1
O=C(Nc1nc2ccccc2s1)c1ccncc1
Cc1cc(C)c2nc(NC(=O)c3ccccn3)sc2c1
